What all share (assay type): cell-based
Experiment [1] addresses Toll-like receptor 4 (Homo sapiens) (UniProt O00206). The experiment in a line: Activity at human TLR4 expressed in HEK293 cells co-expressing secreted alkaline phosphatase assessed as induction of NF-kappaB/AP-1 promoter activity by measuring increase in secreted alkaline phosphatase level by spectrophotometric method. Summed up: (§1)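 HEK293 cells stably co-transfected with the relevant human TLR (2, 3, 4, 5, 7, 8 or 9) plus an NF-κB/AP-1-driven secreted alkaline phosphatase reporter, kept in selection medium. Cells at ~10⁵ cells/ml were exposed to graded concentrations of stimuli in 384-well format, liquid-handler assisted. Supernatant sAP was read at 620 nm with an alkaline phosphatase-specific chromogen.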

Experiment [2] concerns the target T1, Toll-like receptor 9 (Homo sapiens) (UniProt Q9NR96).
T1 sequence (whole entry): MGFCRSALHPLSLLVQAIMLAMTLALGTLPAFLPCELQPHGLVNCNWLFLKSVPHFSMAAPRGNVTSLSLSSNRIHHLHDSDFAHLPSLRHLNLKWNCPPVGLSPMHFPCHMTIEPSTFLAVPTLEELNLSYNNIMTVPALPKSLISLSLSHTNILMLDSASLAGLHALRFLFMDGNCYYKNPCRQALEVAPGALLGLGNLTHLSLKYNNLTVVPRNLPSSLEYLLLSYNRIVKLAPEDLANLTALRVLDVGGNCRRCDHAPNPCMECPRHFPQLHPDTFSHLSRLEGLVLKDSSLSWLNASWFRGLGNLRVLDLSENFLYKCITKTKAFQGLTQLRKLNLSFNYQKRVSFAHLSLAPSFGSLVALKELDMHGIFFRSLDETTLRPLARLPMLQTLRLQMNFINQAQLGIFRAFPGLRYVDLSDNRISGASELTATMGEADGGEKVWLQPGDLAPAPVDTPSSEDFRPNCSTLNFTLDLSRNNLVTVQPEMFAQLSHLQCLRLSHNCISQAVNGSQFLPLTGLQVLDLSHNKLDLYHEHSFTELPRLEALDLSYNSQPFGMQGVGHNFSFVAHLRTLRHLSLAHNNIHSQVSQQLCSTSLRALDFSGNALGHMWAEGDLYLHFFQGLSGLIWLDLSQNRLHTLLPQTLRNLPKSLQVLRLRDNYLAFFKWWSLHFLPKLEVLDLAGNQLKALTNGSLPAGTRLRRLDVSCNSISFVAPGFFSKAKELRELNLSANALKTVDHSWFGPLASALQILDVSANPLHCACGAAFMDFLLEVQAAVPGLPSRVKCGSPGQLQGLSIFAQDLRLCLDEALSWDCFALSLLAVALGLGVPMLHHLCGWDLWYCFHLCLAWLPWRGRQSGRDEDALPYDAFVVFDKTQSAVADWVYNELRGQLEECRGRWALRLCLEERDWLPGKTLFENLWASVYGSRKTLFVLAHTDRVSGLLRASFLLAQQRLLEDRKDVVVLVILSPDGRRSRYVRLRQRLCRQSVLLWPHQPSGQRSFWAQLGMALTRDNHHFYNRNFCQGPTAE
The experiment in a line: Activity at human TLR9 expressed in HEK293 cells co-expressing secreted alkaline phosphatase assessed as induction of NF-kappaB/AP-1 promoter activity by measuring increase in secreted alkaline phosphatase level by spectrophotometric method. Summed up:
as §1

The target of experiment [3] is Toll-like receptor 3 (Homo sapiens) (UniProt O15455). The experiment in a line: Activity at human TLR3 expressed in HEK293 cells co-expressing secreted alkaline phosphatase assessed as induction of NF-kappaB/AP-1 promoter activity by measuring increase in secreted alkaline phosphatase level by spectrophotometric method. Summed up: as §1
The target of experiment [4] is Toll-like receptor 5 (Homo sapiens) (UniProt O60602). The experiment in a line: Activity at human TLR5 expressed in HEK293 cells co-expressing secreted alkaline phosphatase assessed as induction of NF-kappaB/AP-1 promoter activity by measuring increase in secreted alkaline phosphatase level by spectrophotometric method. In a few lines: as §1
Experiment [5] has as its target T2, Toll-like receptor 7 (Homo sapiens, UniProt Q9NYK1).
T2 sequence (Q9NYK1 whole entry): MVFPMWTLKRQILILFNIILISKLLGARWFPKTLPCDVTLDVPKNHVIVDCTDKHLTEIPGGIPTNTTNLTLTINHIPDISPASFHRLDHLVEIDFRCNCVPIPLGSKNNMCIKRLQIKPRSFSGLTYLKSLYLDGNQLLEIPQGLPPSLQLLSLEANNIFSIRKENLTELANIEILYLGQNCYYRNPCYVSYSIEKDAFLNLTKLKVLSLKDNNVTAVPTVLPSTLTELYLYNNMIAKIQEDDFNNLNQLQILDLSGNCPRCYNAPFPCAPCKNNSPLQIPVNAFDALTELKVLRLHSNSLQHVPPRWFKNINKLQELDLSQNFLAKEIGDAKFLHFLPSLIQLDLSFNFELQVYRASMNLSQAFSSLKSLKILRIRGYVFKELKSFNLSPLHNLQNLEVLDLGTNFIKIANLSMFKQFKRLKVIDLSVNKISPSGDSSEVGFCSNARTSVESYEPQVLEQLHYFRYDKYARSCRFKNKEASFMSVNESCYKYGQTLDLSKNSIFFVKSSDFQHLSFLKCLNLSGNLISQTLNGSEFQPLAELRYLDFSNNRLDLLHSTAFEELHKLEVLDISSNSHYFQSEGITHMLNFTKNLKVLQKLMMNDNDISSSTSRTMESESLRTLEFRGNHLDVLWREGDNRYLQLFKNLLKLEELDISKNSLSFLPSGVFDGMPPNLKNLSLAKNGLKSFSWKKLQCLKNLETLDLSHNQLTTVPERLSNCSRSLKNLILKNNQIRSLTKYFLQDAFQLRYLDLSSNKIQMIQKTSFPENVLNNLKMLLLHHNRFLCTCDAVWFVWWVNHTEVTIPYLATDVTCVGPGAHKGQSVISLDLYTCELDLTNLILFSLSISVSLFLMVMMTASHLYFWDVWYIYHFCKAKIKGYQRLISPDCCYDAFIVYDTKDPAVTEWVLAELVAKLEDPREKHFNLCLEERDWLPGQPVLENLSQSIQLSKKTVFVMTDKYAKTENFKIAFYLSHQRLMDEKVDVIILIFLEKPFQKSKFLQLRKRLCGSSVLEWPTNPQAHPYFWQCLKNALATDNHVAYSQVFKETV
The experiment in a line: Agonist activity at human TLR7 expressed in HEK293 cells co-expressing secreted alkaline phosphatase assessed as induction of NF-kappaB/AP-1 promoter activity by measuring increase in secreted alkaline phosphatase level by spectrophotometric method. In a few lines:
as §1

Experiment [6] has as its target Toll-like receptor 2 (Homo sapiens) (UniProt O60603). The experiment can be described thus: Activity at human TLR2 expressed in HEK293 cells co-expressing secreted alkaline phosphatase assessed as induction of NF-kappaB/AP-1 promoter activity by measuring increase in secreted alkaline phosphatase level by spectrophotometric method. Summed up: as §1

The structures appear in SMILES notation. Calls of active or inactive are those of the source. The rule behind the calls is not given here.

The term EC50 denotes the concentration at which the effect is half-maximal.

Sequence of Toll-like receptor 4 (Homo sapiens) (O00206 whole entry): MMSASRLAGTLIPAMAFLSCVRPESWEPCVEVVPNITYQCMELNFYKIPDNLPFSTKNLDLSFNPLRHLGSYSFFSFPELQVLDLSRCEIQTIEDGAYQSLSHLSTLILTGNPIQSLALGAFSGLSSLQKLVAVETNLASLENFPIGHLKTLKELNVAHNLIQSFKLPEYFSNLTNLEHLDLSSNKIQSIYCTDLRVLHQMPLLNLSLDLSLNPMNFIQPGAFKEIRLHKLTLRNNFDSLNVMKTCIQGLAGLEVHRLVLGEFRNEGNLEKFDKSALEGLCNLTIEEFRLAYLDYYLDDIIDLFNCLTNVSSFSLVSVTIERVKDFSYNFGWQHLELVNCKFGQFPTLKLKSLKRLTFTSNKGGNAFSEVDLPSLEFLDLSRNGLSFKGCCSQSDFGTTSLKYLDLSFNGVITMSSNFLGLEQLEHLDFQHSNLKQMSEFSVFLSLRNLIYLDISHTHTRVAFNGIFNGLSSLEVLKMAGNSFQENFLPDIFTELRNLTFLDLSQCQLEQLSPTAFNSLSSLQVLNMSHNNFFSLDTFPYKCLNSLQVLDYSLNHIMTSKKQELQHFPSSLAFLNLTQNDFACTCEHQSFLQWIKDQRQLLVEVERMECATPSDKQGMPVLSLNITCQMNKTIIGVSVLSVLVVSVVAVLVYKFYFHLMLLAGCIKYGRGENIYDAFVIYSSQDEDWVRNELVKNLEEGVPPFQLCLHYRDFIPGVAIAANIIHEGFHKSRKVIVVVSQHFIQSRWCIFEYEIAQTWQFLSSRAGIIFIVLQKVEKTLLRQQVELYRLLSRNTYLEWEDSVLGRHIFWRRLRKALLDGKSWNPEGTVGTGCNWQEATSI
Sequence of Toll-like receptor 2 (Homo sapiens) (O60603 whole entry): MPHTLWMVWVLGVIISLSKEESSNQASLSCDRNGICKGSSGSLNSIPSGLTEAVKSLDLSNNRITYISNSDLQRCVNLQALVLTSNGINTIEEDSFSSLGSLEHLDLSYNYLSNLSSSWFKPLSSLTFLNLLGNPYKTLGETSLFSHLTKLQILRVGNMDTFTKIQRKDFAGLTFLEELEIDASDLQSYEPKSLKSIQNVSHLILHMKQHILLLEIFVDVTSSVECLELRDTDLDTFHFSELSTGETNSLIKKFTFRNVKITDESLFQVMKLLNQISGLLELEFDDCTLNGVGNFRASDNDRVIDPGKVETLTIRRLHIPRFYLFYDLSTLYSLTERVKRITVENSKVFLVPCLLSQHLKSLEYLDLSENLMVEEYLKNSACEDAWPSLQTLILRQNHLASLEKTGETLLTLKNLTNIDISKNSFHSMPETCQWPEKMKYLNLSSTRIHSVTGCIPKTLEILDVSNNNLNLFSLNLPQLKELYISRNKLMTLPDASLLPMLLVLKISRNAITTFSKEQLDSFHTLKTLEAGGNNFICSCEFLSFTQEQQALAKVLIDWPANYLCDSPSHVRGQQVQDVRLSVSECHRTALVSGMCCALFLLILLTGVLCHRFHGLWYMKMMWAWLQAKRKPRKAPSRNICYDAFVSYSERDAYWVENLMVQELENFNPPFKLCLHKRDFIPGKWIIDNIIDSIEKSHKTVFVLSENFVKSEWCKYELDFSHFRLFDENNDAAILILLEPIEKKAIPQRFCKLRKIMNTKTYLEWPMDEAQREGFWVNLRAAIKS
Sequence of Toll-like receptor 3 (Homo sapiens) (O15455 whole entry): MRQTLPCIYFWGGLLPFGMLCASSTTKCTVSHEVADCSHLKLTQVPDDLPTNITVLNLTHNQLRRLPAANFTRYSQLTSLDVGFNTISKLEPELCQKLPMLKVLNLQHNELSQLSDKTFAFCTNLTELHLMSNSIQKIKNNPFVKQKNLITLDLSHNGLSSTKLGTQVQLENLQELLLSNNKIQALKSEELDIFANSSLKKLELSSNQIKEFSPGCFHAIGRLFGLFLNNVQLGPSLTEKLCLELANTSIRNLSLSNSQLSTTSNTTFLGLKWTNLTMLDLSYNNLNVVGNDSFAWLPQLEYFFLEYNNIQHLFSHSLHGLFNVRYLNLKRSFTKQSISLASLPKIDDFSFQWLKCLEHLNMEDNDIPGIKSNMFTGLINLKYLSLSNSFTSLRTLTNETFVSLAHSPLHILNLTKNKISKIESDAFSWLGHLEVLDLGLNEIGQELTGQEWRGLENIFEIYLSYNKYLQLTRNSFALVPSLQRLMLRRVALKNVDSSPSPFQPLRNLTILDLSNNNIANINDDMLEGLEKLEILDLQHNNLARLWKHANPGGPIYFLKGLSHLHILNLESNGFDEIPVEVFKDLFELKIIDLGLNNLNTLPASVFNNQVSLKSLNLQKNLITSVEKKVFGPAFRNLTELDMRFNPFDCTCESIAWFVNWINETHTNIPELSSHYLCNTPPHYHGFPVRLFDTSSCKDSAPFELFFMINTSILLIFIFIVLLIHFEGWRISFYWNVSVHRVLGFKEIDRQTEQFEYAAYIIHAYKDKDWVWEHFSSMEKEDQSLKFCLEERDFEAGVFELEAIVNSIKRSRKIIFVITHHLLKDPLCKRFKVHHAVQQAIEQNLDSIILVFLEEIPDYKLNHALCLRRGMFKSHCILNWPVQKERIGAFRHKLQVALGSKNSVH
Sequence of Toll-like receptor 5 (Homo sapiens) (O60602 whole entry): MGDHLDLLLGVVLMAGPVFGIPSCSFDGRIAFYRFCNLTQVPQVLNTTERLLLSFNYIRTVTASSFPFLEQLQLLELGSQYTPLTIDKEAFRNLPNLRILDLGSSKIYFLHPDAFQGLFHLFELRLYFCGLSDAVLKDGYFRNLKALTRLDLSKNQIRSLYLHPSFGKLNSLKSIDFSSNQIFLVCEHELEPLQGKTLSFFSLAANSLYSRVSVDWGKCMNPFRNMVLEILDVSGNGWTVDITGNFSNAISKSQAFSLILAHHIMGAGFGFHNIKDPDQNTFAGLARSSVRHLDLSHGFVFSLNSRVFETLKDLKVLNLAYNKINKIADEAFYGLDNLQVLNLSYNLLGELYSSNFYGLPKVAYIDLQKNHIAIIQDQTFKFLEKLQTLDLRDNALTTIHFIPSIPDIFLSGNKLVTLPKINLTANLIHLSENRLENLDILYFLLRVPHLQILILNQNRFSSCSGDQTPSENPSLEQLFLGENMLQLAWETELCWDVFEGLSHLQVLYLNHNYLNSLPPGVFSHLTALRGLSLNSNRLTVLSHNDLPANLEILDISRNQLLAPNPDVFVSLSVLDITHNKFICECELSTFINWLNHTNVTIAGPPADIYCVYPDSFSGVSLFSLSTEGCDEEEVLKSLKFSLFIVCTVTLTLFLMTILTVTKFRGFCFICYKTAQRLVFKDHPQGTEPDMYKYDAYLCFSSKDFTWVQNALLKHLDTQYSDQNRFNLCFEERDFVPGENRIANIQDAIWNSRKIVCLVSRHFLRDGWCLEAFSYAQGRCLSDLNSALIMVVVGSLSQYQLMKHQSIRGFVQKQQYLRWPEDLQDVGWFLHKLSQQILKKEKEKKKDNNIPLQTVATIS

For `CCCCNc1nc(N)nc(C)c1CCCN1CCN(C)CC1`, the result in experiment [1], in experiment [2], in experiment [3], in experiment [4] and in experiment [6] was inactive. Further, the EC50 in experiment [5] was determined as 251 nM.

Regarding `CCCCNc1nc(N)nc(C)c1CCCN1CCCCCC1`, the outcome in experiment [1], in experiment [2], in experiment [3], in experiment [4] and in experiment [6] was inactive. Also, the EC50 in experiment [5] is 730 nM.

Turning to `CCCCNc1nc(N)nc(C)c1CCCC`, the outcome in experiment [1], in experiment [2], in experiment [3], in experiment [4] and in experiment [6] was inactive. For the same compound, the EC50 in experiment [5] amounted to 590 nM.

As to `CCCCNc1nc(N)nc(C)c1CCCn1cncn1`, the outcome in experiment [1], in experiment [2], in experiment [3], in experiment [4] and in experiment [6] was inactive. Further, in experiment [5], the EC50 worked out at 1160 nM.

Regarding `CCCCNc1nc(N)nc(C)c1CCCN(C)CCOC`, the result in experiment [1], in experiment [2], in experiment [3], in experiment [4] and in experiment [6] was inactive. Also, the EC50 in experiment [5] was 1240 nM.

The values above are taken from ChEMBL document CHEMBL4007404, “Identification of High-Potency Human TLR8 and Dual TLR7/TLR8 Agonists in Pyrimidine-2,4-diamines” (J Med Chem, 2017).
